Test results published in ChEMBL document CHEMBL3232843, “Novel pyrrolidine diketopiperazines selectively inhibit melanoma cells via induction of late-onset apoptosis” (J Med Chem, 2014).
Calls of active or inactive are those of the source. The calls are words filed in the database; no cut-off is given here.

Assays:
M14 [1] = assay: Cytotoxicity against human M14 cells at 100 uM after 72 hrs by CellTiter-Glo luminescence assay; assay type: functional; details: M14, 72 h
Procedure, shortened: (§1)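 1250 cells per well in serum-free medium (F12 for CHO-K1 and A549, DMEM for M14). Compounds given as 10-point 1:3 serial dilutions from a 300 µM stock, plus a gefitinib control. Incubated 72 h at 37 °C, 5% CO2. CellTiter-Glo added for 15 min at room temperature, then luminescence read. Viability normalized to media-only wells (0%) and 1% DMSO wells (100%). Run in triplicate.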

A549 [2] = assay: Cytotoxicity against human A549 cells at 100 uM after 72 hrs by CellTiter-Glo luminescence assay; assay type: functional; details: A549, 72 h; procedure, shortened: as §1
[3] = Cytotoxicity against CHOK1 cells at 100 uM after 72 hrs by CellTiter-Glo luminescence assay; assay type: cell-based, Cricetulus griseus; details: chinese hamster, CHO-K1 cells; read-out: INH; procedure, shortened: as §1
A549 [4] = assay: Cytotoxicity against human A549 cells after 72 hrs by CellTiter-Glo luminescence assay; assay type: functional, cell-based; details: A549, 72 h; procedure, shortened: as §1
[5] = Cytotoxicity against CHOK1 cells after 72 hrs by CellTiter-Glo luminescence assay; assay type: cell-based; details: Cricetulus griseus, CHO-K1, 72 h; procedure, shortened: as §1
M14 [6] = assay: Cytotoxicity against human M14 cells after 72 hrs by CellTiter-Glo luminescence assay; assay type: functional, cell-based; details: M14, 72 h; procedure, shortened: as §1
[7] = Cytotoxicity against human M229 cells expressing B-raf V600E mutant; assay type: functional, cell-based
[8] = Cytotoxicity against human M238 cells expressing B-raf V600E mutant; assay type: functional, cell-based
[9] = Cytotoxicity against human M263 cells expressing B-raf V600E mutant; assay type: functional, cell-based
[10] = Cytotoxicity against human M321 cells expressing B-raf V600E mutant; assay type: functional, cell-based
M14 [11] = assay: Cytotoxicity against human M14 cells expressing […] mutant; assay type: functional, cell-based
[12] = Cytotoxicity against human M249 cells expressing B-raf V600E mutant; assay type: functional, cell-based
SK-MEL-28 = assay: Cytotoxicity against human SK-MEL-28 cells expressing B-raf V600E mutant; assay type: functional, cell-based
[13] = Cytotoxicity against human M262 cells expressing B-raf V600E mutant; assay type: functional, cell-based
M14 [14] = assay: Induction of apoptosis human M14 cells assessed as caspase activity after 24 to 48 hrs using DEVD peptide as substrate by ApoTox-Glo triplex assay; assay type: functional, cell-based
Procedure, shortened: (§2)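 M14 cells, 1250 per well, in serum-free DMEM, settled 4 h, then given 1:3 serial dilutions. Ionomycin, terfenadine and panobinostat were the controls. Incubated 4, 24, 48 or 72 h at 37 °C. A reagent containing 400 µM GF-AFC (live-cell protease, ex 400/em 505 nm) and 400 µM bis-AAF-R110 (dead-cell protease, ex 485/em 520 nm) was applied for 30 min at 37 °C. Caspase-Glo 3/7 (DEVD) luminescence was then read after 30 min at room temperature.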

M14 [15] = assay: Cytotoxicity against human M14 cells assessed as cell viability at 100 uM after 4 hrs using GF-AFC as substrate by ApoTox-Glo triplex assay; assay type: functional, cell-based; procedure, shortened: as §2
M14 [16] = assay: Cytotoxicity against human M14 cells assessed as cell viability at 100 uM after 4 hrs using bis-AAF-R110 as substrate by ApoTox-Glo triplex assay; assay type: functional, cell-based; procedure, shortened: as §2
M14 [17] = assay: Induction of apoptosis human M14 cells assessed as caspase activity at 100 uM after 4 hrs using DEVD peptide as substrate by ApoTox-Glo triplex assay; assay type: functional, cell-based; procedure, shortened: as §2
M14 [18] = assay: Cytotoxicity against human M14 cells assessed as cell viability after 24 hrs using GF-AFC as substrate by ApoTox-Glo triplex assay; assay type: functional, cell-based; procedure, shortened: as §2

Compound: CCC[C@@H]1CNC(=O)C(=O)N1C[C@@H]1CCCN1C[C@@H](Cc1ccc(O)cc1)N1C[C@@H](Cc2ccc(O)cc2)N(CC2CCCC2)C(=O)C1=O
- inhibition at 100 µM (M14 [1]): 25%
- inhibition at 100 µM (A549 [2]): 14%
- cytotoxicity at 72 h, 100 µM [3]: 11%

Compound: CCC[C@H]1CNC(=O)C(=O)N1C[C@@H]1CCCN1C[C@@H](CC1CCCCC1)N1C[C@H](Cc2ccc(O)cc2)N(CCC23CC4CC(CC(C4)C2)C3)C(=O)C1=O
- IC50 (A549 [4]): > 50000 nM
- IC50 [5]: > 50000 nM
- IC50 (M14 [6]): > 50000 nM

Compound: CCCS(=O)(=O)Nc1ccc(F)c(C(=O)c2c[nH]c3ncc(-c4ccc(Cl)cc4)cc23)c1F [VEMURAFENIB]
- IC50 [7]: 100 nM
- IC50 [8]: 100 nM
- IC50 [9]: 100 nM
- IC50 [10]: 100 nM
- IC50 (M14 [11]): 150 nM
- IC50 [12]: 100 nM
- IC50 (SK-MEL-28): 100 nM
- IC50 [13]: 100 nM

Compound: CCC[C@@H]1CNC(=O)C(=O)N1C[C@@H]1CCCN1C[C@H](Cc1ccc(O)cc1)N1C[C@@H](Cc2ccc(O)cc2)N(CC2CCCC2)C(=O)C1=O
- inhibition at 100 µM (M14 [1]): 3%
- inhibition at 100 µM (A549 [2]): 5%
- cytotoxicity at 72 h, 100 µM [3]: 7%

Compound: CCC[C@@H]1CNC(=O)C(=O)N1C[C@@H]1CCCN1C[C@@H](Cc1ccc(O)cc1)N1C[C@@H](Cc2ccc(O)cc2)N(CC(CC)c2ccccc2)C(=O)C1=O (stereo partly drawn)
- inhibition at 100 µM (M14 [1]): 14%
- inhibition at 100 µM (A549 [2]): 8%
- cytotoxicity at 72 h, 100 µM [3]: 59%

Compound: CCC[C@@H]1CNC(=O)C(=O)N1C[C@@H]1CCCN1C[C@H](Cc1ccc(O)cc1)N1C[C@H](Cc2ccc(O)cc2)N(CC(CC)c2ccccc2)C(=O)C1=O (stereo partly drawn)
- inhibition at 100 µM (M14 [1]): 10%
- inhibition at 100 µM (A549 [2]): 0%
- cytotoxicity at 72 h, 100 µM [3]: 27%

Compound: Cc1[nH]c2ccccc2c1CCNCc1ccc(/C=C/C(=O)NO)cc1
- Activity (M14 [14]): Active
- Activity (M14 [15]): inactive
- Activity (M14 [16]): inactive
- Activity (M14 [17]): inactive
- Activity (M14 [18]): Dose-dependent effect
